Key:
[1] = biological target: T1, Melatonin receptor type 1A (Homo sapiens, UniProt P48039); assay: Displacement of 2-[125I]iodomelatonin from human MT1 receptor expressed in CHO cells; type: cell-based
[2] = biological target: T2, Melatonin receptor type 1B (Homo sapiens, UniProt P49286); assay: Displacement of 2-[125I]iodomelatonin from human MT2 receptor expressed in CHO cells; type: cell-based
T2 sequence (P49286 whole entry): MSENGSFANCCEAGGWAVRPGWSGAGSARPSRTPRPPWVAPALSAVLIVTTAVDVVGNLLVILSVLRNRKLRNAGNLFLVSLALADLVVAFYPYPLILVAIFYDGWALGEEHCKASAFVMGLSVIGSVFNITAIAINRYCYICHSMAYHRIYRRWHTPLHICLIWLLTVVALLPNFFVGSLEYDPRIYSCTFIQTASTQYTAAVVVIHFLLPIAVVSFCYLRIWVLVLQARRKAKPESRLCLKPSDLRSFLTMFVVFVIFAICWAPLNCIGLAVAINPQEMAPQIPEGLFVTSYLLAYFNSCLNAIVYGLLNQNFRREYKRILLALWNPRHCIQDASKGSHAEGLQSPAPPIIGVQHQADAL

Homo sapiens = species: Homo sapiens; assay: Selectivity ratio of Ki for human MT1 receptor to Ki for human MT2 receptor
Summary of the method: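 Ki values from competition binding on membranes of stably transfected CHO cells (human MT1 or MT2). Ratio is MT1 Ki over MT2 Ki.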

[3] = biological target: T1, Melatonin receptor type 1A; assay: Agonist activity at human MT1 receptor expressed in CHO cells by [35S]GTPgamma binding assay; type: functional, cell-based
[4] = biological target: T1, Melatonin receptor type 1A; assay: Agonist activity at human MT1 receptor expressed in CHO cells by [35S]GTPgamma binding assay relative to melatonin; type: functional, cell-based
[5] = biological target: T1, Melatonin receptor type 1A; assay: Antagonist activity at human MT1 receptor expressed in CHO cells assessed as inhibition of melatonin-induced [35S]GTPgamma binding; type: functional, cell-based
Summary of the method: (§1)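 Then 0.2 nM [35S]GTPγS added, 1 h at room temperature in HEPES pH 7.4/NaCl/MgCl2/GDP/saponin buffer. Filtration, three ice-cold washes.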

[6] = biological target: T2, Melatonin receptor type 1B; assay: Agonist activity at human MT2 receptor expressed in CHO cells by [35S]GTPgamma binding assay; type: functional, cell-based
[7] = biological target: T3, Melatonin receptor type 1B (Homo sapiens) (UniProt P49286); assay: Agonist activity at human MT2 receptor expressed in CHO cells by [35S]GTPgamma binding assay relative to melatonin; type: functional, cell-based
T3 sequence (whole entry): T2 sequence (P49286 whole entry)

[8] = biological target: T3, Melatonin receptor type 1B (Homo sapiens); assay: Antagonist activity at human MT2 receptor expressed in CHO cells assessed as inhibition of melatonin-induced [35S]GTPgamma binding; type: functional, cell-based; summary of the method: as §1

T1 sequence (P48039 whole entry): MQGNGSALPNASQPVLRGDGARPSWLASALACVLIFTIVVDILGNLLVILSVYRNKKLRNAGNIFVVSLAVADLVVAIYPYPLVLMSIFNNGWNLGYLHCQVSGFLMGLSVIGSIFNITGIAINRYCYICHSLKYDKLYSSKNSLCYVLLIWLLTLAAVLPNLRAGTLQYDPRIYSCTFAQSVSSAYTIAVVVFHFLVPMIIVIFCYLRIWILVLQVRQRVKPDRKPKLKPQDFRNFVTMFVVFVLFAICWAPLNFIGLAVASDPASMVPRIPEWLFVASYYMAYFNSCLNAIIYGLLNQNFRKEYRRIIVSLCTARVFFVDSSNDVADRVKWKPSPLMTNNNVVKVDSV

| Ki [1] [nM] | Ki [2] [nM] | Ratio Ki (Homo sapiens) | EC50 [3] [nM] | Emax [4] [%] | Kb [5] [nM] | EC50 [6] [nM] | Emax [7] [%] | Kb [8] [nM] | Imax [5] [%] | Imax [8] [%] | SMILES |
| --- | --- | --- | --- | --- | --- | --- | --- | --- | --- | --- | --- |
| 915 | 194 | 4.7 |  |  |  |  |  |  |  |  | O=C(NCCc1c(Sc2ccc(F)cc2)sc2ccc(F)cc12)C1CCC1 |
| 236 | 10.7 | 22 |  |  |  |  |  |  |  |  | C=CC(=O)NCCc1c(Sc2ccc(F)cc2)sc2ccc(F)cc12 |
| 2860 | 24.8 | 115 |  |  |  |  |  |  |  |  | O=C(CCCCl)NCCc1c(Sc2ccc(F)cc2)sc2ccc(F)cc12 |
| 24.6 | 4.87 | 5 | 23.8 | 87 | 62.8 | 0.68 | 61 | > 10000 |  |  | CC(=O)NCCc1csc2ccc(F)cc12 |
| 226 | 4.4 | 51.4 | > 10000 |  | 42 | > 10000 |  | 0.67 | 115 | 92 | CCC(=O)NCCc1c(Sc2ccc(F)cc2)sc2ccc(F)cc12 |
| 57 | 0.87 | 65.5 | 202 | 33 |  | 0.64 | 42 |  |  |  | CC(=O)NCCc1c(Sc2ccc(F)cc2)sc2ccc(F)cc12 |
| 22.1 | 5.21 | 4.2 | > 10000 |  |  | 7.27 | 47 |  |  |  | O=C(CBr)NCCc1c(Sc2ccc(F)cc2)sc2ccc(F)cc12 |
| 52.8 | 0.24 | 220 | 188 | 45 |  | 2.15 | 52.4 |  |  |  | C=CCC(=O)NCCc1c(Sc2ccc(F)cc2)sc2ccc(F)cc12 |
